This note sets out measurements from publication PMC2874265 (Journal of Medicinal Chemistry, 2010).

One data set deals with S. aureus ATCC 29213. Briefly: S. aureus MIC, broth microdilution. The data set is classed as cell-based. The following applies: for MIC: Staphylococcus aureus, ATCC29213, read-out: S. aureus MIC + 2% BSA; for S. aureus MIC: S. aureus ATCC 29213, broth microdilution. Summed up: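 Broth microdilution MIC per CLSI recommendations against S. aureus ATCC 29213. Protein-shift runs added 2% w/v bovine serum albumin to the assay. End point reproducible within one 2-fold dilution.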

The subject of the next data set is S. aureus (Smith). Briefly: Murine septicaemia model of staphylococcal infection. Particulars: SC, 3, 10, or 30 mg/kg. The data set is classed as in vivo.
Data set [1] is described as follows: Mouse intravenous pharmacokinetics. Format: in vivo. The essentials:
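Mice dosed intravenously, either 3 mg/kg given individually or 2 mg/kg in a cassette. Plasma sampled at 5, 15, 30, 60, 120, 240 and 480 min and concentrations measured by LC/MS/MS. AUC, C0, CL, T1/2 and V calculated from plasma concentrations.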

On to `COc1cc2nc(COc3ccc(F)c(C(N)=O)c3F)sc2nc1Cl` [compound 28d], for which the MIC with S. aureus ATCC 29213 was greater than 64 µg/mL.

On to `NC(=O)c1c(F)ccc(OCc2nc3cc(-c4ccccc4)ccc3s2)c1F` [compound 8a], for which the MIC with S. aureus ATCC 29213 is 4 µg/mL.

Take `NC(=O)c1c(F)ccc(OCc2nc3cc(C(F)(F)F)ccc3s2)c1F` [8e]: the “S. aureus MIC” value in the data set with S. aureus ATCC 29213 was “submicrogram/mL”.

In the case of `NC(=O)c1c(F)ccc(OCc2nc3cc(Br)ccc3s2)c1F` [compound 8d], in the data set on S. aureus ATCC 29213, the “S. aureus MIC” value is “submicrogram/mL”.

Consider `NC(=O)c1c(F)ccc(OCc2nc3cc(Cl)ccc3s2)c1F` [compound 8j], for which the “survival of infected mice” value with S. aureus (Smith) is given as “died on day 2”. For the same molecule, the MIC with S. aureus ATCC 29213 was 2 µg/mL. Also, the V in data set [1] (intravenous, 2 mg/kg in a cassette) was 5.8 L/kg. In data set [1] (plasma, iv, 2 mg/kg), this molecule displayed an AUC of 100 ng·h/mL, a C0 of 500 ng/mL, a clearance of 315 mL/min/kg and a half-life of 13 min.

As for `CCCc1ccc2sc(COc3ccc(F)c(C(N)=O)c3F)nc2c1` [compound 11], the “S. aureus MIC” value in the data set with S. aureus ATCC 29213 was “submicrogram/mL”.

In the case of `CCOc1ccc2sc(COc3ccc(F)c(C(N)=O)c3F)nc2c1` [compound 8b], in the data set with S. aureus ATCC 29213, the “S. aureus MIC” value is “submicrogram/mL” and the MIC turned out to be 0.5 µg/mL.
